In ChEMBL document CHEMBL1629526, “4-[1-(Substituted aryl/alkyl carbonyl)-benzoimidazol-2-yl]-benzenesulfonic acids: synthesis, antimicrobial activity, QSAR studies, and antiviral evaluation” (Eur J Med Chem, 2010):

Columns and labels:
[1] = Cytotoxicity against human HEL cells assessed as altered cell morphology; assay type: cell-based
Procedure, shortened: (§1)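 Uninfected cell cultures run alongside the antiviral assays, exposed to serial compound dilutions and incubated at 37 °C for 2–4 days. Toxicity was scored microscopically and reported as the minimum cytotoxic concentration (MCC), the lowest concentration causing a detectable change in normal cell morphology.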

MDCK = assay: Cytotoxicity against MDCK cells assessed as cell viability by MTS assay; assay type: cell-based, Canis lupus familiaris; conditions: dog, mdck
Procedure, shortened: (§2)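 Uninfected cultures were run in parallel with the antiviral assays. Viability was read by colorimetric formazan MTS assay.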

[2] = Cytotoxicity against MDCK cells assessed as altered cell morphology; assay type: cell-based, Canis lupus familiaris; conditions: dog; procedure, shortened: as §1
Candida albicans = assay: Antimicrobial activity against Candida albicans after 48 hrs by tube dilution method; assay type: functional
Coxsackievirus B4 [3] = assay: Antiviral activity against coxsackievirus B4 infected in human HeLa cells assessed as inhibition of virus induced cytopathicity by visual scoring of CPE; assay type: functional, organism-based; conditions: Enterovirus B
[4] = Cytotoxicity against african green monkey Vero cells assessed as altered cell morphology; assay type: cell-based; conditions: chlorocebus sabaeus; procedure, shortened: as §1
[5] = tested on: Respiratory syncytial virus; assay: Antiviral activity against Respiratory syncytial virus infected in human HeLa cells assessed as inhibition of virus induced cytopathicity after 2 to 4 days by MTS assay; assay type: functional, organism-based
Influenza B virus [6] = assay: Antiviral activity against Influenza B virus infected in MDCK cells assessed as inhibition of virus induced cytopathicity by visual scoring of CPE; assay type: functional, organism-based
[7] = Cytotoxicity against human HeLa cells assessed as altered cell morphology; assay type: cell-based; procedure, shortened: as §1
[8] = tested on: Mammalian orthoreovirus 1; assay: Antiviral activity against Reovirus 1 virus infected in african green monkey Vero cells assessed as inhibition of virus induced cytopathicity after 2 to 4 days by MTS assay; assay type: functional, organism-based; conditions: Mammalian orthoreovirus 1, Vero
Punta Toro virus = assay: Antiviral activity against Punta Toro virus infected in african green monkey Vero cells assessed as inhibition of virus induced cytopathicity after 2 to 4 days by MTS assay; assay type: functional, organism-based
Human alphaherpesvirus 2 = assay: Antiviral activity against Herpes simplex virus 2 G infected in HEL cells assessed as inhibition of virus induced cytopathicity after 2 to 4 days by MTS assay; assay type: functional, organism-based; conditions: Human alphaherpesvirus 2, strain G
Vaccinia virus = assay: Antiviral activity against Vaccinia virus infected in HEL cells assessed as inhibition of virus induced cytopathicity after 2 to 4 days by MTS assay; assay type: functional, organism-based; conditions: Orthopoxvirus vaccinia
Influenza B virus [9] = assay: Antiviral activity against Influenza B virus infected in MDCK cells assessed as inhibition of virus induced cytopathicity after 2 to 4 days by MTS assay; assay type: functional, organism-based
Human alphaherpesvirus 1 [10] = assay: Antiviral activity against Herpes simplex virus 1 KOS infected in HEL cells assessed as inhibition of virus induced cytopathicity after 2 to 4 days by MTS assay; assay type: functional, organism-based; conditions: Human alphaherpesvirus 1, KOS
[11] = Cytotoxicity against cat CRFK cells assessed as cell viability by MTS assay; assay type: cell-based, Felis catus; procedure, shortened: as §2
Felid alphaherpesvirus 1 = assay: Antiviral activity against Feline herpesvirus 1 infected in cat CRFK cells assessed as inhibition of virus induced cytopathicity after 2 to 4 days by MTS assay; assay type: functional, organism-based; conditions: Felid alphaherpesvirus 1, CRFK
Aspergillus niger = assay: Antimicrobial activity against Aspergillus niger after 7 days by tube dilution method; assay type: functional; conditions: 168 h
Coxsackievirus B4 [12] = assay: Antiviral activity against Coxsackie virus B4 infected in african green monkey Vero cells assessed as inhibition of virus induced cytopathicity after 2 to 4 days by MTS assay; assay type: functional, organism-based; conditions: Enterovirus B
Influenza A virus [13] = assay: Antiviral activity against Influenza A H3N2 virus subtype infected in MDCK cells assessed as inhibition of virus induced cytopathicity after 2 to 4 days by MTS assay; assay type: functional, organism-based
Human respirovirus 3 = assay: Antiviral activity against parainfluenza-3 virus infected in african green monkey Vero cells assessed as inhibition of virus induced cytopathicity after 2 to 4 days by MTS assay; assay type: functional, organism-based; conditions: Human respirovirus 3, Vero
Influenza A virus [14] = assay: Antiviral activity against Influenza A H3N2 virus subtype infected in MDCK cells assessed as inhibition of virus induced cytopathicity by visual scoring of CPE; assay type: functional, organism-based
[15] = tested on: Vesicular stomatitis virus; assay: Antiviral activity against Vesicular stomatitis virus infected in human HeLa cells assessed as inhibition of virus induced cytopathicity by visual scoring of CPE; assay type: functional, organism-based
Coxsackievirus B4 [16] = assay: Antiviral activity against coxsackievirus B4 infected in human HeLa cells assessed as inhibition of virus induced cytopathicity after 2 to 4 days by MTS assay; assay type: functional, organism-based; conditions: Enterovirus B
Bacillus subtilis = assay: Antimicrobial activity against Bacillus subtilis after 24 hrs by tube dilution method; assay type: functional
Procedure, shortened: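 Serial dilutions in double-strength nutrient broth (I.P.) with ciprofloxacin as reference, tube dilution, incubated 37 °C for 24 h. MIC is the lowest concentration that inhibited growth.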

Sindbis virus = assay: Antiviral activity against Sindbis virus infected in african green monkey Vero cells assessed as inhibition of virus induced cytopathicity after 2 to 4 days by MTS assay; assay type: functional, organism-based
Staphylococcus aureus = assay: Antimicrobial activity against Staphylococcus aureus after 24 hrs by tube dilution method; assay type: functional
HeLa = assay: Cytotoxicity against human HeLa cells assessed as cell viability by MTS assay; assay type: cell-based; conditions: hela; procedure, shortened: as §2
[17] = tested on: Vesicular stomatitis virus; assay: Antiviral activity against Vesicular stomatitis virus infected in human HeLa cells assessed as inhibition of virus induced cytopathicity after 2 to 4 days by MTS assay; assay type: functional, organism-based
[18] = tested on: Vesicular stomatitis virus; assay: Antiviral activity against Vesicular stomatitis virus infected in HEL cells assessed as inhibition of virus induced cytopathicity after 2 to 4 days by MTS assay; assay type: functional, organism-based
Human alphaherpesvirus 1 [19] = assay: Antiviral activity against thymidine kinase deficient acyclovir-resistant Herpes simplex virus 1 KOS infected in HEL cells assessed as inhibition of virus induced cytopathicity after 2 to 4 days by MTS assay; assay type: functional, organism-based; conditions: Human alphaherpesvirus 1, KOS
[20] = tested on: Respiratory syncytial virus; assay: Antiviral activity against Respiratory syncytial virus infected in human HeLa cells assessed as inhibition of virus induced cytopathicity by visual scoring of CPE; assay type: functional, organism-based
Feline coronavirus = assay: Antiviral activity against Feline coronavirus infected in cat CRFK cells assessed as inhibition of virus induced cytopathicity after 2 to 4 days by MTS assay; assay type: functional, organism-based; conditions: Alphacoronavirus 1, CRFK
Escherichia coli = assay: Antimicrobial activity against Escherichia coli after 24 hrs by tube dilution method; assay type: functional

CCCCCCCCCCCCCCCC(=O)n1c(-c2ccc(S(=O)(=O)O)cc2)nc2ccccc21
6.25 µg/mL: MBC (Staphylococcus aureus)
> 100 µg/mL: MCC [1] | CC50 (MDCK) | MCC [2] | EC50 (Coxsackievirus B4 [3]) | MCC [4] | EC50 [5] | EC50 (Influenza B virus [6]) | MCC [7] | EC50 [8] | EC50 (Punta Toro virus) | EC50 (Human alphaherpesvirus 2) | EC50 (Vaccinia virus) | EC50 (Influenza B virus [9]) | EC50 (Human alphaherpesvirus 1 [10]) | CC50 ([11]; crfk) | EC50 (Felid alphaherpesvirus 1) | EC50 (Coxsackievirus B4 [12]) | EC50 (Influenza A virus [13]) | EC50 (Human respirovirus 3) | EC50 (Influenza A virus [14]) | EC50 [15] | EC50 (Coxsackievirus B4 [16]) | EC50 (Sindbis virus) | CC50 (HeLa) | EC50 [17] | EC50 [18] | EC50 (Human alphaherpesvirus 1 [19]) | EC50 [20] | EC50 (Feline coronavirus)
> 50 µg/mL: MFC (Candida albicans) | MFC (Aspergillus niger)
12.5 µg/mL: MBC (Bacillus subtilis) | MBC (Escherichia coli)

CCCCCCCC/C=C/CCCCCCCC(=O)n1c(-c2ccc(S(=O)(=O)O)cc2)nc2ccccc21
> 50 µg/mL: MFC (Aspergillus niger)
12.5 µg/mL: MBC (Staphylococcus aureus)
> 100 µg/mL: MCC [1] | CC50 (MDCK) | MCC [2] | EC50 (Coxsackievirus B4 [3]) | MCC [4] | EC50 [5] | EC50 (Influenza B virus [6]) | MCC [7] | EC50 [8] | EC50 (Punta Toro virus) | EC50 (Human alphaherpesvirus 2) | EC50 (Vaccinia virus) | EC50 (Influenza B virus [9]) | EC50 (Human alphaherpesvirus 1 [10]) | CC50 ([11]; crfk) | EC50 (Felid alphaherpesvirus 1) | EC50 (Coxsackievirus B4 [12]) | EC50 (Influenza A virus [13]) | EC50 (Human respirovirus 3) | EC50 (Influenza A virus [14]) | EC50 [15] | EC50 (Coxsackievirus B4 [16]) | EC50 (Sindbis virus) | CC50 (HeLa) | EC50 [17] | EC50 [18] | EC50 (Human alphaherpesvirus 1 [19]) | EC50 [20] | EC50 (Feline coronavirus)
50 µg/mL: MFC (Candida albicans) | MBC (Bacillus subtilis)
3.12 µg/mL: MBC (Escherichia coli)

Nc1nc2c(ncn2COC(CO)CO)c(=O)[nH]1 [GANCICLOVIR]
58 µg/mL: EC50 (Human alphaherpesvirus 1 [19])
> 100 µg/mL: MCC [1] | CC50 ([11]; CRFK cells, read-out: CC50) | EC50 (Felid alphaherpesvirus 1)
1.7 µg/mL: EC50 (Feline coronavirus)
0.03 µg/mL: EC50 (Human alphaherpesvirus 2) | EC50 (Human alphaherpesvirus 1 [10])

O=c1[nH]c(=O)n([C@H]2C[C@H](O)[C@@H](CO)O2)cc1/C=C/Br [BRIVUDINE]
112 µg/mL: EC50 (Vaccinia virus)
> 250 µg/mL: MCC [1] | EC50 (Human alphaherpesvirus 1 [19])

Nc1ccn(C[C@@H](CO)OCP(=O)(O)O)c(=O)n1.O.O [CIDOFOVIR]
0.2 µg/mL: EC50 (Human alphaherpesvirus 2)
> 250 µg/mL: MCC [1] | EC50 (Vaccinia virus) | EC50 (Human alphaherpesvirus 1 [19])
0.4 µg/mL: EC50 (Human alphaherpesvirus 1 [10])
